Assay results reported in ChEMBL document CHEMBL4477175, “Sclerotiamide: The First Non-Peptide-Based Natural Product Activator of Bacterial Caseinolytic Protease P” (J Nat Prod, 2016).
Active and inactive are the calls of the source. No cut-off for these calls is given here. Bridge positions count the residues as written; N and C are the ends. Square brackets hold non-standard residues; d marks the D form. Peptide text beside a SMILES is read from it. * marks the point of attachment. X1 = O=C(/C=C/C=C/C=C/C=C/C=C/C(=O)*)NC1=C(O)CCC1=O; Pro(4R-Me) = C[C@H]1CN[C@H](C(=O)O)C1; NMeA = CN[C@@H](C)C(=O)O

Experiments:
[1] = target: ATP-dependent Clp protease proteolytic subunit (Bacillus subtilis (strain 168)) (UniProt P80244); test: Activation of Bacillus subtilis ClpP expressed in Escherichia coli BL21 (DE3) using beta casein as substrate at 25 uM preincubated for 15 mins followed by substrate addition measured every 30 mins by SDS-PAGE
Method in brief: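 Recombinant His-tagged BsClpP (Ni-NTA then gel filtration), 420 nM tetradecamer in 25 mM Tris-HCl pH 7.5, 100 mM KCl, preincubated with compound for 15 min at 37 °C. Bovine β-casein added to 7.5 µM final. Reactions quenched in Laemmli buffer at 80 °C after 5 min, 30 min, 1 h and/or 2 h. Loss of the β-casein band was followed on a 10% Bis-Tris SDS gel.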

Bacillus [2] = test: Activation of Bacillus subtilis ClpP expressed in Escherichia coli BL21 (DE3) using FITC-beta casein as substrate assessed as degradation of substrate peptide at 25 uM preincubated for 15 mins followed by substrate addition measured every 30 mins for 6 hrs by fluorescence assay
[3] = target: T1, ATP-dependent Clp protease proteolytic subunit (Escherichia coli (strain K12), UniProt P0A6G7); test: Activation of Escherichia coli BLR (DE3) ClpP using Abz-DFAPKMALVPYNO2 as substrate assessed as degradation of substrate peptide preincubated for 15 mins followed by substrate addition measured every 30 mins for 2 hrs by fluorescence assay
Method in brief: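 His-tagged EcClpP, 25 nM tetradecamer, in 25 mM HEPES pH 7.5, 100 mM KCl, 5 mM MgCl2, 10% glycerol, 1 mM DTT. Preincubated with a concentration range of compound for 15 min at 30 °C, then 15 µM final decapeptide added. Read at 30 °C, ex 320/em 420 nm. DMSO-subtracted ΔRFU was fitted for apparent activation constant (Kapp).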

[4] = target: T1, ATP-dependent Clp protease proteolytic subunit; test: Activation of Escherichia coli BLR (DE3) ClpP using FITC-beta casein as substrate assessed as degradation of substrate peptide preincubated for 15 mins followed by substrate addition measured every 30 mins for 6 hrs by fluorescence assay
[5] = target: ATP-dependent Clp protease proteolytic subunit (Escherichia coli (strain K12)) (UniProt P0A6G7); test: Activation of Escherichia coli BLR (DE3) ClpP using bovine milk FITC-beta casein as substrate assessed as change in relative fluorescent units at 50 uM preincubated for 15 mins followed by substrate addition measured every 30 mins for 6 hrs by fluorescence assay
Method in brief: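 Single-concentration screen: 300 nM tetradecameric recombinant E. coli ClpP in 25 mM Tris-HCl pH 7.5, 100 mM KCl, preincubated with compound (50 µM) 15 min at 37 °C. FITC-β-casein added (final 1.92 µM). Kept at 37 °C; fluorescence (ex 485/em 538 nm) read every 30 min for 6 h. ΔRFU = well minus 1% DMSO well; hits had end-point above 22 500 RFU.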

[6] = target: ATP-dependent Clp protease proteolytic subunit (Escherichia coli (strain K12)) (UniProt P0A6G7); test: Ratio of EC50 for Escherichia coli BLR (DE3) ClpP using FITC-beta casein as substrate to ratio of EC50 for Escherichia coli ClpP using Abz-DFAPKMALVPYNO2 as substrate
Pseudomonas aeruginosa = test: Antibacterial activity against Pseudomonas aeruginosa PAO1116 harboring deltamexAB-oprM/deltamexCD-oprj/deltamexEF-oprN/deltaJK/deltamexXY/deltatriABC mutant assessed as bacterial growth inhibition at 100 uM after 18 hrs by 2-fold dilution method; type: functional, organism-based
Method in brief: (§1)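 Broth dilution MIC: cells subcultured 1:100 in LB and grown to OD600 ~1.0. Inoculated at 10^5 cells/mL in LB with 2-fold increasing compound concentrations, up to 100 µM. Incubated 18 h at 37 °C; growth scored visually.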

Bacillus [7] = test: Activation of Bacillus subtilis ClpP expressed in Escherichia coli BL21 (DE3) using FITC-beta casein as substrate assessed as degradation of substrate peptide at 50 uM preincubated for 15 mins followed by substrate addition measured every 30 mins for 2 hrs by fluorescence assay
[8] = target: ATP-dependent Clp protease proteolytic subunit (Bacillus subtilis (strain 168)) (UniProt P80244); test: Activation of Bacillus subtilis ClpP expressed in Escherichia coli BL21 (DE3) using beta casein as substrate at 50 uM preincubated for 15 mins followed by substrate addition measured every 30 mins by SDS-PAGE
Method in brief: (§2)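 His-tagged ClpP (E. coli or B. subtilis) expressed with IPTG overnight at 25 °C and purified by Ni-NTA and gel filtration. 420 nM tetradecamer in 25 mM Tris-HCl pH 7.5, 100 mM KCl, preincubated with compound 15 min at 37 °C. Bovine β-casein added (final 7.5 µM). Quenched in Laemmli buffer at 5 min, 30 min, 1 h and/or 2 h. β-Casein band loss read on 10% Bis-Tris SDS-PAGE.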

Beta-casein (Bos taurus) = target: T2, Beta-casein (Bos taurus) (UniProt P02666); test: Intrinsic proteolytic activity against fluorescein isothiocyanate-conjugated bovine milk beta casein at 50 uM preincubated for 15 mins followed by substrate addition measured every 30 mins for 6 hrs by fluorescence assay
T2 sequence (whole entry): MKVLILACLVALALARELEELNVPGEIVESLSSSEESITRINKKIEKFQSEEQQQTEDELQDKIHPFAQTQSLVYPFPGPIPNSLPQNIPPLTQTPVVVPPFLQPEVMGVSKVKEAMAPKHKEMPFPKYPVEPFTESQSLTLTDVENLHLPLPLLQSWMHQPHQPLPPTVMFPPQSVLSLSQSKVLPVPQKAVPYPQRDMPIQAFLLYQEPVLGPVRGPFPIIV
Method in brief: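 Enzyme-free control: compound (50 µM) incubated with FITC-β-casein (1.92 µM) in 25 mM Tris-HCl pH 7.5, 100 mM KCl. Substrate cleavage read as fluorescence at 538 nm emission after 485 nm excitation.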

Escherichia coli = test: Antibacterial activity against Escherichia coli M5418 harboring deltaacrB/deltaacrD/deltaacrEF::spc deltaemrBdeltaemrYdeltaentS::cam deltamacB deltamdtC deltamdtF mutant assessed as bacterial growth inhibition at 100 uM after 18 hrs by 2-fold dilution method; type: functional, organism-based; method in brief: as §1
[9] = target: ATP-dependent Clp protease proteolytic subunit (Escherichia coli (strain K12)) (UniProt P0A6G7); test: Activation of Escherichia coli BLR (DE3) ClpP using beta casein as substrate at 50 uM preincubated for 15 mins followed by substrate addition measured every 30 mins by SDS-PAGE; conditions: TDE = time-dependent effect; method in brief: as §2

T1 sequence (P0A6G7 whole entry): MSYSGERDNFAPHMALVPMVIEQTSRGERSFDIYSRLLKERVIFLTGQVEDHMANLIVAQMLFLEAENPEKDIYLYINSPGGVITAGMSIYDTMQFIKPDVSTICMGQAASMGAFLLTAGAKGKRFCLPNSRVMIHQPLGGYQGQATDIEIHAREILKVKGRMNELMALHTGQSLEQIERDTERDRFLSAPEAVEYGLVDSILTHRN
Sequence of ATP-dependent Clp protease proteolytic subunit (Escherichia coli (strain K12)) (P0A6G7 whole entry): as above
Sequence of ATP-dependent Clp protease proteolytic subunit (Bacillus subtilis (strain 168)) (P80244 whole entry, looked up): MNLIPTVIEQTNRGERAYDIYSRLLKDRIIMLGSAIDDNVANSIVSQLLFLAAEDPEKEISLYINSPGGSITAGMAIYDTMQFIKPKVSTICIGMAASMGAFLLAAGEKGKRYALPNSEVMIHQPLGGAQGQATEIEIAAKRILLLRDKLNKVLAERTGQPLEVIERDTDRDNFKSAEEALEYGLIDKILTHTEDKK

In the case of CCOC(=O)[C@@H]1C(=O)C[C@@](O)(c2ccc(Br)cc2)C[C@H]1C=C(Cl)Cl, the Activity [1] is reported as “inactive”, the Activity (Bacillus [2]) is reported as “inactive” and the EC50 [3] is reported as 25.4 µM. The EC50 [4] was 22.2 µM.
For C=CC(C)(C)[C@@]12Nc3c(ccc4c3C=CC(C)(C)O4)[C@]1(O)C[C@H]1C(=O)N3CCC[C@]3(O)C(=O)N12, the Activity [5] was “inactive”.
For CC1(C)C=Cc2c(ccc3c2NC(=O)[C@@]32C[C@@]34NC(=O)[C@]5(CCCN5C3=O)C[C@H]4C2(C)C)O1, the Activity [5] was “inactive”.
CC1(C)C=Cc2c(ccc3c2[N+]([O-])=C2C3=C[C@@]34NC(=O)[C@]5(CCCN5C3=O)CC4C2(C)C)O1 (some centres not stated) was tested, and the Activity [5] was “inactive”.
For CC1(C)C=Cc2c(ccc3c4c([nH]c23)C(C)(C)C2C[C@]35CCCN3C(=O)[C@@]2(C4)NC5=O)O1 (some centres not stated), the Activity [5] was “inactive”.
For CC1(C)C=Cc2c(ccc3c4c(n(O)c23)C(C)(C)C2C[C@]35CCCN3C(=O)[C@]2(NC5=O)C4=O)O1 (some centres not stated), the Activity [5] was “inactive”.
With C[C@@H]1C[C@H]2C(=O)OC[C@H](NC(=O)[C@H](Cc3ccccc3)NC(=O)/C=C/C=C/C=C/C=C/C=C/C(=O)NC3=C(O)CCC3=O)C(=O)N3CCC[C@H]3C(=O)N(C)[C@@H](C)C(=O)N[C@@H](C)C(=O)N2C1 (X1-FSP[NMeA]A[Pro(4R-Me)]; ester 2-C) the Ratio EC50 [6] was 10, the EC50 [3] was 0.1 µM and the EC50 [4] was 1.2 µM.
For CC1(C)C=Cc2c(ccc3c2NC(=O)[C@@]32[C@H](O)[C@@]34NC(=O)[C@]5(CCCN5C3=O)C[C@H]4C2(C)C)O1 [SCLEROTIAMIDE], the Ratio EC50 [6] was 2.2, the Activity (Pseudomonas aeruginosa) was “inactive” and the Activity (Bacillus [7]) was “inactive”. The Activity [8] was “inactive”, the Activity (Beta-casein (Bos taurus)) was “inactive” and the Activity [5] was 29900 RFU. For the same compound, the Activity (Escherichia coli) was “inactive”, the EC50 [3] was 39.6 µM and the EC50 [4] was 87.5 µM. The Activity [9] was “Tde”.
